Converted amounts (≈) assume the structure as drawn.
What was measured:
Pseudomonas aeruginosa = test: Antibacterial activity against Pseudomonas aeruginosa ATCC 13525 after 24 hrs by MTT assay; format: functional; conditions: ATCC 13525, 24 h
Outline: (§1)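 Broth microdilution in sterile liquid MH medium; compounds from 1 mg/mL DMSO stock, serially diluted. Inoculum about 10^5 cfu/mL, 37 °C for 24 h. MIC read visually, then MTT (2 mg/mL in PBS pH 7.4) added for 4–5 h at room temperature. Dye extracted with acidified isopropanol for 12 h, OD at 550 nm.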

Staphylococcus aureus = test: Antibacterial activity against Staphylococcus aureus ATCC 6538 after 24 hrs by MTT assay; format: functional; conditions: ATCC 6538, 24 h; outline: as §1
Escherichia coli = test: Antibacterial activity against Escherichia coli ATCC 35218 after 24 hrs by MTT assay; format: functional; conditions: ATCC 35218, 24 h; outline: as §1
Bacillus spizizenii = test: Antibacterial activity against Bacillus subtilis ATCC 6633 after 24 hrs by MTT assay; format: functional; conditions: ATCC 6633, 24 h; outline: as §1
[1] = Cytotoxicity against human macrophages after 24 hrs by MTT assay; format: cell-based, Macrophage
Outline: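 Human macrophages in DMEM with 10% FBS and antimycotic, 1.8×10^4 cells/well. Compounds at 160, 40, 10, 2.5, 0.25 μg/mL in 10% DMSO, 24 h at 37 °C under 5% CO₂. Then MTT for 4 h, formazan dissolved in DMSO, absorbance difference 570/630 nm as viability. CC50 by curve fitting; untreated cells as negative control.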

[2] = Inhibition of Escherichia coli N-terminal His-tagged FabH expressed in Escherichia coli BL21(DE3) using holo-acyl carrier protein as substrate preincubated for 1 min followed by acetyl-CoA addition measured after 25 mins by liquid scintillation counting analysis
Outline: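 His-tagged FabH purified by Ni–NTA. Reaction: 1 nM FabH, […], 20 mM sodium phosphate pH 7.0, 0.5 mM DTT, 0.25 mM MgCl₂, 1 min preincubation. Started with 25 μM acetyl-CoA plus 0.75 μCi [³H]acetyl-CoA for 25 min. Stopped with cold TCA, protein pellet counted by liquid scintillation. Inhibitors from DMSO stock, final DMSO ≤2%; IC50 determined.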

| SMILES | MIC (Pseudomonas aeruginosa) | MIC (Staphylococcus aureus) | MIC (Escherichia coli) | MIC (Bacillus spizizenii) | IC50 [2] | pIC50 [2] | CC50 at 24 h [1] |
| --- | --- | --- | --- | --- | --- | --- | --- |
| CCOc1cccc(CC(=O)Nc2nc(-c3ccccc3)cs2)c1 | 50 µg/mL (≈ 148 µM) | > 100 µg/mL | 50 µg/mL (≈ 148 µM) | > 100 µg/mL | – | – | – |
| O=C(Cc1cccc(Cl)c1)Nc1nc(-c2ccc(Br)cc2)cs1 | 12.5 µg/mL (≈ 30.7 µM) | – | 6.25 µg/mL (≈ 15.3 µM) | – | 9.3 µM | 5.27 | 194 µM |
| O=C(Cc1ccc(Cl)cc1)Nc1nc(-c2ccc(Br)cc2)cs1 | – | – | – | – | 34.7 µM | 4.46 | 286 µM |
| COc1cccc(CC(=O)Nc2nc(-c3ccccc3)cs2)c1 | 25 µg/mL (≈ 77.1 µM) | – | – | – | – | – | – |
| O=C(Cc1ccc(Br)cc1)Nc1nc(-c2ccc(Br)cc2)cs1 | – | – | – | – | 48.1 µM | 4.32 | 315 µM |
| O=C(Nc1nc(-c2ccccc2)cs1)c1ccccc1 | – | – | – | – | > 100 µM | – | – |
| O=C(Cc1ccc(F)cc1)Nc1nc(-c2ccccc2)cs1 | – | – | – | – | 38.4 µM | 4.42 | 318 µM |
| COc1cccc(CC(=O)Nc2nc(-c3ccc(Br)cc3)cs2)c1 | 3.13 µg/mL (≈ 7.76 µM) | 3.13 µg/mL (≈ 7.76 µM) | 12.5 µg/mL (≈ 31 µM) | 6.25 µg/mL (≈ 15.5 µM) | 6.6 µM | 5.25 | 192 µM |

Further lines, with some results ahead:

| MIC (Pseudomonas aeruginosa) | MIC (Staphylococcus aureus) | MIC (Escherichia coli) | MIC (Bacillus spizizenii) | IC50 [2] | pIC50 [2] | SMILES | CC50 at 24 h [1] |
| --- | --- | --- | --- | --- | --- | --- | --- |
| 25 µg/mL (≈ 59.9 µM) | > 100 µg/mL | 50 µg/mL (≈ 120 µM) | 50 µg/mL (≈ 120 µM) | – | – | CCOc1cccc(CC(=O)Nc2nc(-c3ccc(Br)cc3)cs2)c1 | – |
| – | – | – | – | 41.8 µM | 4.38 | O=C(Cc1ccc(Cl)cc1)Nc1nc(-c2ccccc2)cs1 | 357 µM |
| – | – | – | – | 26.9 µM | 4.57 | O=C(Cc1cccc(Br)c1)Nc1nc(-c2ccccc2)cs1 | 257 µM |
| – | – | – | – | 12.3 µM | 4.91 | O=C(Cc1cccc(Cl)c1)Nc1nc(-c2ccccc2)cs1 | 264 µM |
| – | – | – | – | 4.9 µM | – | CC1(C)S[C@@H]2[C@H](NC(=O)Cc3ccccc3)C(=O)N2[C@H]1C(=O)O [PENICILLIN G] | 229 µM |
| 3.13 µg/mL (≈ 6.92 µM) | – | 1.56 µg/mL (≈ 3.45 µM) | 1.56 µg/mL (≈ 3.45 µM) | 5.8 µM | 5.01 | O=C(Cc1cccc(Br)c1)Nc1nc(-c2ccc(Br)cc2)cs1 | 220 µM |
| – | – | – | – | 29.3 µM | 4.53 | O=C(Cc1ccc(F)cc1)Nc1nc(-c2ccc(Br)cc2)cs1 | 264 µM |
| – | – | – | – | > 100 µM | – | O=C(Nc1nc(-c2ccc(Br)cc2)cs1)c1ccccc1 | – |

From ChEMBL document CHEMBL3124817, “Design and synthesis of thiazole derivatives as potent FabH inhibitors with antibacterial activity” (Eur J Med Chem, 2014)
